Source: PubChem (several laboratories)
Hits are enriched below; roughly 2.7% of the tested compounds scored in any of these assays.
Wee1 degr inh: Wee1 degradation inhibitors, primary screen, cell-based, HeLa, Wee1K328M-luciferase, luminescence; Wee1-like protein kinase (Homo sapiens), P30291; HeLa Luc-Wee1K328M stability; 100% = proteasome inhibitor MG132 effect; reporter increase, % at 5 µM; 220,000 compounds, 1.2% hits;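 active means activation above the mean of all tested compounds plus 3 SD, set per screening run, cut at about 8.8% in these data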;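 further: cells exposed to compound for 20 h before luminescence read; 0% = DMSO alone and 100% = MG132 at 30 µM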
L929 necroptosis: inhibitors of zVAD-triggered necroptosis, primary screen, L929 cells; AID 1377, 2008; 220,000 compounds, 0.38% hits; viability rescue, % at 10 µM; L929 zVAD necroptosis rescue, ATP luminescence, 24 h; with zVAD 60 µM;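 active means activation, scaled between plate controls, above about 75%, limit read from the data; inactive means activation under that limit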;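 further: 0% = zVAD with DMSO and 100% = DMSO alone without zVAD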
p97 ATPase inh: inhibitors of human p97 ATPase, primary screen, biochemical; Transitional endoplasmic reticulum ATPase (Homo sapiens), P55072; recombinant p97 ATPase, Kinase-Glo ATP luminescence, 3 h; inhibition, % at 8 µM; 220,000 compounds, 0.42% hits; AID 1481, 2009; in the data active means inhibition above about 15%;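 further: 0% = DMSO vehicle and 100% = wells lacking enzyme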
Target sequence (P55072 whole entry, looked up): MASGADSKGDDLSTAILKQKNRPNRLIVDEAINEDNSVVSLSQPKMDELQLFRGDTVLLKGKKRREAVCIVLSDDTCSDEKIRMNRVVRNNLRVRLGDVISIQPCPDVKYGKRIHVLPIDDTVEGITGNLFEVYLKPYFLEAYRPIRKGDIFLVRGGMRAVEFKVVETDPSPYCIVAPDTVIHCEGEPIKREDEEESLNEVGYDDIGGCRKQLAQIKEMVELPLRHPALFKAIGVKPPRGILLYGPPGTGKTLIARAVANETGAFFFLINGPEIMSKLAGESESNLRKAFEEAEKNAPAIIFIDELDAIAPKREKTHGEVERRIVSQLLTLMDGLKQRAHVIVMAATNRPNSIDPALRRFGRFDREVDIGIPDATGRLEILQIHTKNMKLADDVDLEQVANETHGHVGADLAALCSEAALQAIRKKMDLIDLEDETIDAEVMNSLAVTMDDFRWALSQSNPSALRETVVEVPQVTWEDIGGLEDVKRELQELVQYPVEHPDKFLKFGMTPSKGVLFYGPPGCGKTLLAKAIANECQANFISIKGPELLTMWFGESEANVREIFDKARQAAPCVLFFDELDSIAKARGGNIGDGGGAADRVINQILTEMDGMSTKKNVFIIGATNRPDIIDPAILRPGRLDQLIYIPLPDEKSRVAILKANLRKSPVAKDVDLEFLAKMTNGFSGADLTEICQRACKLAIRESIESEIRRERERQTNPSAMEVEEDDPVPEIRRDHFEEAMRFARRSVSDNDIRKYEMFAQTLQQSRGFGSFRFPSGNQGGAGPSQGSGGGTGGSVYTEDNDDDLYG
RBBP9 inh: human RBBP9 inhibitors, primary screen, biochemical, fluorescence polarization, FP-Rh probe, HTS; inhibition, % at 7.94 µM; recombinant RBBP9; AID 1515, 2009; 220,000 compounds, 0.2% hits;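 active means inhibition above the campaign mean of all tested compounds plus 3 SD, cut at about 14% in these data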;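 further: plate controls were DMSO wells with RBBP9 for no effect and wells lacking RBBP9 protein for full effect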
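Assay system: recombinant human RBBP9; Reagent: Serine-hydrolase probe FP-Rh, 375 nM pre-mixing; Doses: 7.94 µM single dose, 0.794% DMSO; Incubation: 30 min then 45 min, 25 °C; Detection: fluorescence polarization (mP), excitation 525 nm, emission 598 nm; Evaluation: percent inhibition from mP, scaled between DMSO and no-protein wells.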
PfM18AAP inh-1: PfM18AAP inhibitors, malaria aminopeptidase, primary screen, biochemical, QFRET, recombinant enzyme | M18 aspartyl aminopeptidase (Plasmodium falciparum 3D7) | H-Glu-NHMec fluorogenic cleavage | inhibition, % at 7.35 µM | 290,000 compounds, 1.2% hits | AID 1822, 2009;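 active means inhibition above the campaign mean inhibition over all tested compounds plus 3 SD, cut at about 28% in these data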;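 further: 0% = plate median of test compound wells and 100% = 2 mM ZnCl2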
TNF necrop inh: inhibitors of TNF-alpha triggered necroptosis, primary screen, cell-based, Jurkat FADD-/-, single concentration; Jurkat FADD-/- TNF necroptosis rescue, ATP luminescence, 24 h; 0 = TNF only, 100 = no-TNF cells; activation (protection from cell death), % at 10 µM; 220,000 compounds, 0.068% hits;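 active means activation, meaning protection from cell death, of at least 50% relative to plate controls; inactive means activation below 50%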;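 further: necroptosis triggered by 40 ng/mL TNF-alpha added together with compound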
p97 confirm: p97 ATPase inhibitors, retest, confirmation, biochemical. shares compounds with p97 ATPase inh. recombinant p97 ATPase, Kinase-Glo ATP luminescence. 760 compounds, 44% hits. inhibition, % at 8 µM. AID 1517, 2009;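 active means percent inhibition of p97 ATPase above a set limit, the primary screen's mean plus 3 SD, cut at about 15% in these data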;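 further: 0% = DMSO wells and 100% = wells lacking p97 protein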
RBBP9 inh conf: human RBBP9 inhibitors, retest, confirmation, biochemical, fluorescence polarization, FP-Rh probe, triplicate. shares compounds with RBBP9 inh. recombinant RBBP9. inhibition, % at 7.94 µM. 410 compounds, 36% hits;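 active means inhibition above the hit cutoff derived for the primary screen, cut at about 15% in these data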;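 further: 0% = RBBP9 with DMSO and 100% = wells lacking RBBP9 protein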
PfM18AAP inh-2: PfM18AAP inhibitors, malaria aminopeptidase, confirmation, biochemical, QFRET, recombinant enzyme, triplicate; shares compounds with PfM18AAP inh-1; H-Glu-NHMec fluorogenic cleavage; inhibition, % at 7.35 µM; 2,400 compounds, 28% hits;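 active means mean inhibition over replicate wells above the hit cutoff set for the earlier primary screen, cut at about 29% in these data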;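 further: 0% = median of test compound wells and 100% = 2 mM ZnCl2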
CTSL1 confirm: cathepsin L1 inhibitors, retest, confirmation, counter-screen for PFM18AAP inhibitor project, biochemical, QFRET, triplicate; AID 2178, 2009; shares compounds with PfM18AAP inh-1; purified cathepsin L1, Z-Leu-Arg-MCA fluorescence; 2,400 tested, under 10 active; inhibition, % at 5.96 µM;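 active means average inhibition across replicates above the hit cutoff set in the earlier primary screen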;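 further: 0% = median of test compound wells and 100% = Z-Phe-Ala-diazomethylketone 1 µM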
An asterisk follows results filed as active; nt = no result shown.

SMILES	Wee1 degr inh	L929 necroptosis	p97 ATPase inh	RBBP9 inh	PfM18AAP inh-1	TNF necrop inh	p97 confirm	others
COc1cccc(C2C(C(=O)c3cccs3)=C(O)C(=O)N2CCN2CCOCC2)c1OC (centres undefined)	nt	nt	nt	nt	12	nt	nt
CC(=O)C1C(c2ccc(Cl)cc2)c2c(noc2C)CC1(C)O (centres undefined)	-3	0	-3	-9	-1	-1	nt
CN1CN(C)c2cccc3cccc1c23	-1	0	29*	-5	5	-2	5
Cc1cccc(-n2c(-c3ccncc3)n[nH]c2=S)c1C	2	1	1	-8	-1	0	nt
CCOC(=O)c1nc2sc3c(c2c(=O)[nH]1)CCCC3	-2	0	6	-7	5	0	nt
O=c1cc2c(=O)oc3cc(O)c(O)oc3c2c(O)c1O	2	0	26*	-1	59*	2	23*	PfM18AAP inh-2=31*;CTSL1 confirm=-4
N/C(=N\OC(=O)Oc1ccccc1)c1cccc([N+](=O)[O-])c1	-1	1	-2	-9	1	-1	nt
CCC(NC(=O)Nc1ccc(O)cc1)(C(F)(F)F)C(F)(F)F	1	0	37*	24*	39*	-1	5	PfM18AAP inh-2=-88;CTSL1 confirm=-1
CCOC(=O)N1CCN(CC(O)COc2ccc3c(c2)CCC3)CC1 (centres undefined)	nt	nt	nt	nt	-6	nt	nt
CC(=O)Nc1cccc(-c2nc3ccc(NC(C)=O)cc3s2)c1	-1	2	16*	-5	4	-3	8
Cc1ccc([N+](=O)[O-])cc1NCC(=O)NN	-1	0	3	-6	4	-1	nt
CN(C)c1ccc(/C=C(/C(=O)c2ccc(Cl)cc2Cl)n2cncn2)cc1	3	0	-3	-6	9	-4	nt
Cc1sc2nc(C3CC3)nc(N3CCN(C(=O)c4ccc(Cl)cc4)CC3)c2c1C	nt	nt	nt	nt	1	nt	nt
CCOc1ccc(Br)cc1S(=O)(=O)Nc1ncn[nH]1	nt	nt	nt	nt	1	nt	nt
Cc1cc(-c2ccccc2)n2ncnc2n1	4	0	-2	-10	-7	-1	nt
O=C(CC12CC3CC(CC(C3)C1)C2)Nc1nncs1	nt	nt	nt	nt	6	nt	nt
O=C(O)Cc1c[nH]c2cccc(O)c12	3	0	17*	-2	44*	-1	19*	PfM18AAP inh-2=0;CTSL1 confirm=-6
CC(C)CNC(=O)c1cc(S(=O)(=O)N2CCOCC2)ccc1N1CCCC1	nt	nt	nt	nt	6	nt	nt
O=C(COC(=O)CN1C(=O)c2ccccc2C1=O)Nc1ncc(Cl)cc1Cl	-3	0	3	5	4	-2	nt
CCCn1nc([N+](=O)[O-])c(C(C#N)c2nc3ccccc3s2)c(Cl)c1=O (centres undefined)	0	-1	17*	6	6	-12	21*
CCN(CC)S(=O)(=O)c1cc(NC(=O)c2ccc(-n3cncn3)c([N+](=O)[O-])c2)ccc1C	nt	nt	nt	nt	2	nt	nt
CC(C)CNC(=S)N1CCC(C(=O)c2ccc3c(c2)OCCO3)CC1	-2	41	1	-4	-4	1	nt
O=C(CCl)NCc1cc(-c2ccc(Cl)cc2)no1	-1	8	3	-3	1	-10	nt
COc1ccccc1N1CCN(Cc2cc(=O)n3ccsc3n2)CC1	0	0	16*	-4	0	-2	9
O=c1[nH]c(=O)n(C2CCCO2)cc1F (centres undefined)	-4	3	20*	-7	-4	4	8
SMILES	Wee1 degr inh	L929 necroptosis	p97 ATPase inh	RBBP9 inh	PfM18AAP inh-1	TNF necrop inh	p97 confirm	others
O=C(O)c1cccc(CN2C(=O)SC(Nc3cccc4ccccc34)C2=O)c1 (centres undefined)	-3	0	17*	-4	34*	-5	13	PfM18AAP inh-2=-65;CTSL1 confirm=5
O=C(CNC(=S)N(Cc1ccccc1)Cc1ccccc1F)NCCc1ccc(Cl)cc1	-1	-1	0	-21	3	0	nt
O=C1S/C(=C\C=C\c2ccco2)C(=O)N1c1ccc(O)cc1	5	0	43*	9	39*	-3	11	PfM18AAP inh-2=-39;CTSL1 confirm=11
NC(=O)CC1Nc2cccc3cccc(c23)NC1=O (centres undefined)	-2	3	35*	29*	52*	2	9	RBBP9 inh conf=7;PfM18AAP inh-2=-52;CTSL1 confirm=1
Cn1c(=NC(=O)CCl)sc2ccccc21	-2	0	20*	-2	7	-9	22*
Cc1ccccc1CNC(=O)C(=O)NCC1OCCCN1S(=O)(=O)c1cccs1 (centres undefined)	nt	nt	nt	nt	-14	nt	nt
CCCNC(=O)NC(=O)CSc1nc2ccccc2c(=O)n1Cc1ccncc1	nt	nt	nt	nt	-1	nt	nt
N=C1/C(=C\c2coc3ccccc3c2=O)C(=O)N=C2SC(c3ccncc3)=NN12	-2	1	32*	-16	0	1	44*
Cc1c(O)ccc(C(=O)CN2CCN(Cc3ccc4c(c3)OCO4)CC2)c1O	11*	0	16*	68*	93*	2	8	RBBP9 inh conf=8;PfM18AAP inh-2=-18;CTSL1 confirm=2
O=C(NN1C(=O)/C(=C/C=C/c2ccco2)SC1=S)c1ccccc1O	0	0	55*	23*	18	-5	21*	RBBP9 inh conf=15*
